Assay results taken from ChEMBL document CHEMBL3785068, “Synthesis and biological evaluation of novel 6,7-dihydro-5H-cyclopenta[d]pyrimidine and 5,6,7,8-tetrahydroquinazoline derivatives as sigma-1 (σ1) receptor antagonists for the treatment of pain” (Bioorg Med Chem Lett, 2016).

How the values were obtained:
[1] = target: Sigma non-opioid intracellular receptor 1 (Cavia porcellus, UniProt Q60492); test: Displacement of [3H]-(+)-pentazocine from sigma1 receptor in guinea pig brain membrane after 180 mins by liquid scintillation counter; format: cell membranes
[2] = tested on: Mus musculus; test: Antinociceptive activity in Kun Ming mouse assessed as inhibition of formalin-induced pain response during phase 2 measured as licking and biting time at 80 mg/kg, ip preincubated with compound for 15 mins followed by formalin injection measured after 15 to 45 mins; format: functional
Method in brief: (§1)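 Formalin injected intraplantar into the mouse hind paw. Licking/biting time scored in phase I (0–5 min) and phase II (15–45 min) after 80 mg/kg test dose. At least ten animals per group; mean ± SEM; two-way ANOVA with Newman-Keuls test against vehicle and formalin-alone groups.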

[3] = tested on: Mus musculus; test: Antinociceptive activity in Kun Ming mouse assessed as inhibition of formalin-induced pain response during phase 1 measured as licking and biting time at 80 mg/kg, ip preincubated with compound for 15 mins followed by formalin injection measured up to 5 mins; format: functional; method in brief: as §1

Sigma non-opioid intracellular receptor 1, sequence (Q60492 whole entry): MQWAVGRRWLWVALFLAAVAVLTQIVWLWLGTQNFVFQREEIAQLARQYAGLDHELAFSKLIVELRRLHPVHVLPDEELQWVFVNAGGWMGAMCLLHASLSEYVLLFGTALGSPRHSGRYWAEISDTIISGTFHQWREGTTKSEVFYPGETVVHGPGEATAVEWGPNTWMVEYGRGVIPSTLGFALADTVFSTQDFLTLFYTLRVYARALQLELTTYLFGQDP

Row | Ki [1] [nM] | Compound | Time [2] [s] | Time [3] [s]
1 | 21.1 | CC1CCN(CCCOc2nc(-c3ccc(Cl)cc3)nc3c2CCC3)CC1 | – | –
2 | – | Cc1cc(OCCN2CCOCC2)nn1-c1ccc2ccccc2c1 | 55.4 | 16.8
3 | 138 | CN(C)CCCOc1nc(-c2ccccc2)nc2c1CCCC2 | – | –
